Measured values reported in ChEMBL document CHEMBL4406846, “Development of novel multipotent compounds modulating endocannabinoid and dopaminergic systems” (Eur J Med Chem, 2019).
Values after ≈ are worked out from the molar mass of the structure shown. Active and inactive are the calls of the source. The calls are words filed in the database; no cut-off is given here.

Legend:
[1] = molecular target: Cannabinoid receptor 1 (Mus musculus) (UniProt P47746); assay: Displacement of [3H]CP55, 940 from mouse brain membrane CB1 receptor
Chain of Cannabinoid receptor 1 (Mus musculus) (P47746 whole entry): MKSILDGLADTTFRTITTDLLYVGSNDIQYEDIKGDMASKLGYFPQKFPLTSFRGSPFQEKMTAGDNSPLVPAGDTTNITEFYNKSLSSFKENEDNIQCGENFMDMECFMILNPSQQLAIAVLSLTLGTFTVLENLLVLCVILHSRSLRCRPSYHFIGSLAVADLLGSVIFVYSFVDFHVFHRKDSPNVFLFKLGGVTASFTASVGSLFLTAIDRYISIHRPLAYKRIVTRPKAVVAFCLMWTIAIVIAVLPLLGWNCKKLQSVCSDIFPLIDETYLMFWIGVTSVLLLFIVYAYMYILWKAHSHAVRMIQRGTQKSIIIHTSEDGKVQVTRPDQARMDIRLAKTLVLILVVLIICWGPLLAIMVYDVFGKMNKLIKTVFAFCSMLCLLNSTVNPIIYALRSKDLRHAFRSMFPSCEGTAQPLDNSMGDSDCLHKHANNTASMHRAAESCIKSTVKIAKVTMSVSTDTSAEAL
Outline: (§1)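 Mouse brain membrane fraction (18000×g pellet) in 50 mM Tris-HCl, 2 mM Tris-EDTA, 3 mM MgCl2, pH 7.4. Rapid filtration binding with the agonist [³H]CP55,940; nonspecific binding defined with 1 μM unlabelled agonist; compound added directly to the incubation.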

[2] = Mutagenicity in Salmonella typhimurium TA100 assessed as number of revertants at 5 to 230 uM incubated for 2 days by AMES test; assay type: toxicity; details: salmonella enterica subsp. enterica serovar typhimurium, 48 h
[3] = molecular target: T1, Fatty-acid amide hydrolase 1 (Mus musculus, UniProt O08914); assay: Inhibition of FAAH in mouse brain membranes assessed as inhibitory constant using [14C]-AEA as substrate incubated for 15 mins by scintillation counting method; assay type: cell membranes
T1 sequence (O08914 whole entry): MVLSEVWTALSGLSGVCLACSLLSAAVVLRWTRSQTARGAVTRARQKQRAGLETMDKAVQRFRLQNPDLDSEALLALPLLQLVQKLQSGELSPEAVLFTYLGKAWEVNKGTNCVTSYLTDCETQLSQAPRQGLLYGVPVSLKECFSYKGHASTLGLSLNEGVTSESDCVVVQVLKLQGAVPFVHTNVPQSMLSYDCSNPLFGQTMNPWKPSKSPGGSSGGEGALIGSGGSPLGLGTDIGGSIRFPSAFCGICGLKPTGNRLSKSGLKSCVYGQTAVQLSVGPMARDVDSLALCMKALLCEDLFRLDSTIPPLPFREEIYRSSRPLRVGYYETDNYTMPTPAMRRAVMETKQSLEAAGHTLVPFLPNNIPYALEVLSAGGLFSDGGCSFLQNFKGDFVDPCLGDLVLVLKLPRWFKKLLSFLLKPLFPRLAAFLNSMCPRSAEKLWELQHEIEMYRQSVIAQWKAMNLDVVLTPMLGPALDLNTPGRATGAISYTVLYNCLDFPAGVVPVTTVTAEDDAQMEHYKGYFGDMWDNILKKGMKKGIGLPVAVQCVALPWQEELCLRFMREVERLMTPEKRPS
Outline: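 Mouse brain incubated with 10 μM [¹⁴C]AEA at 37 °C for 15 min, pH 9.0, compound added to the medium. Stopped with chloroform/methanol 2:1; [¹⁴C]ethanolamine released into the aqueous phase measured. Mean of at least three experiments.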

[4] = molecular target: T2, Monoglyceride lipase (Mus musculus) (UniProt O35678); assay: Inhibition of MAGL in mouse brain assessed as release of [3H]glycerol using [3H]-2-OG as substrate incubated for 30 mins by scintillation counting method; assay type: tissue-based
T2 sequence (whole entry): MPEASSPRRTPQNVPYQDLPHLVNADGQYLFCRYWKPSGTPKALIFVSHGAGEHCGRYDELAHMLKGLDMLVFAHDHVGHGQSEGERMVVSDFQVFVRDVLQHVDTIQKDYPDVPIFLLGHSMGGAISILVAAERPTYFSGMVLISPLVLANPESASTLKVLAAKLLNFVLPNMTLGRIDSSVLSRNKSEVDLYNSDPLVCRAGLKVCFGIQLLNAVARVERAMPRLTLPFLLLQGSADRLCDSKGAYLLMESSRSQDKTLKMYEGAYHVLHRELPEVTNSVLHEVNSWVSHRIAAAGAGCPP
Outline: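 Mouse brain homogenised in 50 mM sodium phosphate pH 8.0 with 0.32 M sucrose, spun sequentially up to 100,000×g. Final supernatant incubated with 10 μM [³H]2-OG at 37 °C for 30 min; stopped with chloroform/methanol and aqueous [³H]glycerol scintillation-counted.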

[5] = molecular target: D(2) dopamine receptor (Homo sapiens, UniProt P14416); assay: Displacement of [3H]-spiperone from human D2 receptor expressed in CHO cells co-expressing Galpha16 incubated for 120 mins by liquid scintillation counting method; assay type: cell-based
Chain of D(2) dopamine receptor (P14416 whole entry): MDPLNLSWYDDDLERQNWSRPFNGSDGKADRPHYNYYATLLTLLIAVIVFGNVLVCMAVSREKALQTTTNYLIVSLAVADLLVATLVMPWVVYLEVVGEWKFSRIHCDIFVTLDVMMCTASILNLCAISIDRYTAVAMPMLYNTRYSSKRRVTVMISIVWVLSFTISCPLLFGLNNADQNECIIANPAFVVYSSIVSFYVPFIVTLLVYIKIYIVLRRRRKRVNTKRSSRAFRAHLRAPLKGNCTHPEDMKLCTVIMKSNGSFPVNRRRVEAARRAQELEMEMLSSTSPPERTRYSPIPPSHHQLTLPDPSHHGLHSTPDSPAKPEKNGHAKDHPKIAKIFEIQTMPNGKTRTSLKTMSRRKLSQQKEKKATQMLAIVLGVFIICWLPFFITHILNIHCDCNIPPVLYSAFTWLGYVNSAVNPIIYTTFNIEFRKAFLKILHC
Outline: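 Membranes from CHO cells expressing hD2 with Gα16; 2 μg protein/well, 0.08 nM [³H]-spiperone final, 23 °C for 120 min. Stopped by rapid filtration on PEI-soaked GF/B filters, bound radioactivity counted; Ki by Cheng-Prusoff; at least three experiments.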

[6] = test system: NIH3T3; assay: Cytotoxicity against mouse NIH/3T3 cells assessed as cell viability incubated for 24 hrs by neutral red uptake based assay; details: NIH3T3, 24 h
Outline: (§2)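 NIH3T3 or U-373-MG cells grown in DMEM with 10% FCS at 37 °C, 5% CO2; compound from DMSO stock diluted in complete medium, 4–100 μM, 24 h. Viability by Neutral Red Uptake (3 h NR loading, acetic acid/ethanol extraction, A540), normalised to % control; IC50 reported. Three experiments in six replicates, Student's t test.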

[7] = molecular target: D(3) dopamine receptor (Homo sapiens, UniProt P35462); assay: Displacement of [3H]-spiperone from human D3 receptor expressed in CHO cells co-expressing Galpha16 incubated for 120 mins by liquid scintillation counting method; assay type: cell-based
Chain of D(3) dopamine receptor (P35462 whole entry): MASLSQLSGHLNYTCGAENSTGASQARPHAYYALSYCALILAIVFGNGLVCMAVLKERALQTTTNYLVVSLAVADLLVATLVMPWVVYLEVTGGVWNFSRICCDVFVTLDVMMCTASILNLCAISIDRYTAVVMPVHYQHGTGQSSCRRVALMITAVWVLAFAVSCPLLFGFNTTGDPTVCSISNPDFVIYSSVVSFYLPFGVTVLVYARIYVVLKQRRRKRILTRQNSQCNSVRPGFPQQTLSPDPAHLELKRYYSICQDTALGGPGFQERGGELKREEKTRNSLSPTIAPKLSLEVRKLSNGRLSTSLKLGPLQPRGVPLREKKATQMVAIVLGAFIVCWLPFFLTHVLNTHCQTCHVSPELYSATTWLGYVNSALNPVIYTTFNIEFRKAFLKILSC

[8] = molecular target: Voltage-gated inwardly rectifying potassium channel KCNH2 (Homo sapiens, UniProt Q12809); assay: Inhibition of human ERG expressed in HEK293 cells […] by patch clamp assay; assay type: cell-based
Chain of Voltage-gated inwardly rectifying potassium channel KCNH2 (Q12809 whole entry): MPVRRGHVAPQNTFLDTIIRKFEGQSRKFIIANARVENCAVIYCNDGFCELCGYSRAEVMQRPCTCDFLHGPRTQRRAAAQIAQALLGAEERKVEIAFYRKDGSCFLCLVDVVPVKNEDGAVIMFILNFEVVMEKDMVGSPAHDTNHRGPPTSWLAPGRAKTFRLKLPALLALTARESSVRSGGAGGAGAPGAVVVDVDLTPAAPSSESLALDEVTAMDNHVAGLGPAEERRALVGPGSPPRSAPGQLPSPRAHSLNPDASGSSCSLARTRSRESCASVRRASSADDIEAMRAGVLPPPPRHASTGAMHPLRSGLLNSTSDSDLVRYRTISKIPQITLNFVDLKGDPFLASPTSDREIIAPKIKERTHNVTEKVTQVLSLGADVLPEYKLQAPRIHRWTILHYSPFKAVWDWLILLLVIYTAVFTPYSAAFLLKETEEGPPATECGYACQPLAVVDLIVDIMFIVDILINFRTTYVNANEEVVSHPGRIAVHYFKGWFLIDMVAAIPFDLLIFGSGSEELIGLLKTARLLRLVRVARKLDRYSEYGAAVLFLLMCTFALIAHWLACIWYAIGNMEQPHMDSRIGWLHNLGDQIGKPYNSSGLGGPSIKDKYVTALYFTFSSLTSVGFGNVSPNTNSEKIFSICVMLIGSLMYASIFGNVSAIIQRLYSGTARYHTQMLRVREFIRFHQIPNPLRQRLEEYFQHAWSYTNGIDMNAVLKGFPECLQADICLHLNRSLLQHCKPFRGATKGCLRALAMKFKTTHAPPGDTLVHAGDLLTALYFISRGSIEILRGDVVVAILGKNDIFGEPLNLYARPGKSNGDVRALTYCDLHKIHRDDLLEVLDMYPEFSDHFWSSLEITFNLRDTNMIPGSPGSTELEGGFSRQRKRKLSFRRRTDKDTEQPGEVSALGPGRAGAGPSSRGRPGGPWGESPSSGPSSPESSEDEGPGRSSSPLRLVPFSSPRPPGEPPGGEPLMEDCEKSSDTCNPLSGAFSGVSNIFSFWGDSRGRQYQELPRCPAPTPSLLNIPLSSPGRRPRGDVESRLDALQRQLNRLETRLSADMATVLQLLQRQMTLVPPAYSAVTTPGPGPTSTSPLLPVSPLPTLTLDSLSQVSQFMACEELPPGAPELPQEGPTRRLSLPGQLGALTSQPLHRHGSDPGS
Outline: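 HEK293 cells stably expressing hERG under a tetracycline-inducible promoter (10 μg/mL tetracycline for 24, 48 or 72 h). Automated patch clamp, tail current; 0.1, 1 and 10 μM in 0.1% DMSO after 3 min vehicle, 5 min exposure. Residual current vs vehicle gives % inhibition; IC50 estimated; at least two cells.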

[9] = molecular target: T1, Fatty-acid amide hydrolase 1; assay: Inhibition of FAAH in mouse brain membranes using [14C]-AEA as substrate incubated for 15 mins by scintillation counting method; assay type: cell membranes
[10] = molecular target: Cannabinoid receptor 2 (Mus musculus) (UniProt P47936); assay: Displacement of [3H]CP55, 940 from mouse brain membrane CB2 receptor; outline: as §1
Chain of Cannabinoid receptor 2 (Mus musculus) (P47936 whole entry): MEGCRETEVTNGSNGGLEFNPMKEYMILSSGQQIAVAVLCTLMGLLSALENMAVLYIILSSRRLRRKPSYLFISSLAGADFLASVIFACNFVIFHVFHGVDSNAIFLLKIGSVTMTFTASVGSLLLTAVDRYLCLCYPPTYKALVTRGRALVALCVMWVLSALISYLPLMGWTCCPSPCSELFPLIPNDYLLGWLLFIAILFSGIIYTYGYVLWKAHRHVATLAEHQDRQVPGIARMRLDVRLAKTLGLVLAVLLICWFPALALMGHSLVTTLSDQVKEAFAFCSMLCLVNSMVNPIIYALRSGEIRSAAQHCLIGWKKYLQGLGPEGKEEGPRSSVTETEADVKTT

[11] = Mutagenicity in Salmonella typhimurium TA98 assessed as number of revertants at 5 to 230 uM incubated for 2 days by AMES test; assay type: toxicity; details: salmonella enterica subsp. enterica serovar typhimurium, 48 h
[12] = Mutagenicity in Salmonella typhimurium TA98 assessed as number of revertants in presence of liver S9 fraction at 5 to 230 uM incubated for 2 days by AMES test; assay type: toxicity, subcellular; details: salmonella enterica subsp. enterica serovar typhimurium, s9, 48 h
[13] = Mutagenicity in Salmonella typhimurium TA100 assessed as number of revertants in presence of liver S9 fraction at 5 to 230 uM incubated for 2 days by AMES test; assay type: toxicity, subcellular; details: salmonella enterica subsp. enterica serovar typhimurium, s9, 48 h
[14] = test system: IMR-32; assay: Cytotoxicity against human IMR32 cells at 0.1 to 50 uM incubated for 24 hrs by LDH release assay; assay type: cell-based; details: imr-32, 24 h
Outline: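 IMR 32 cells exposed 24 h to 0.1, 0.5, 1, 5, 10 and 50 μM; LDH release expressed as percent of maximal release from Triton X-100-treated cells (100%). Samples run at least in triplicate, mean ± SD.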

[15] = Retention time of compound in human liver microsomes incubated for 30 mins by HPLC analysis; assay type: ADME, Microsome; details: 0.5 h
[16] = Chemical stability of compound in DMSO assessed as remaining compound at pH 3 incubated for 24 hrs by HPLC/UV/DAD analysis; assay type: physicochemical; details: read-out: Stability
Outline: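 Samples at 250 μM (2.5% DMSO) in 50 mM acetic acid, pH 3.0, held 24 h at 25 °C. HPLC/UV/DAD peak area at 254 nm after 24 h divided by area at T0 × 100; triplicate average.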

[17] = Metabolic stability in rat liver microsomes assessed as apparent decay constant at 5 uM incubated for 60 mins by UV-Vis spectrophotometry; assay type: ADME, Microsome; details: 1 h
[18] = test system: IMR-32; assay: Antiinflammatory activity in human IMR32 cells assessed as reduction in LPS-induced NF-kappaB-DNA binding at 0.5 and 1 uM preincubated for 24 hrs followed by LPS stimulation and measured after 30 mins by immunoblot analysis; assay type: functional, cell-based
[19] = Solubility of compound in DMSO at pH 3 incubated for […] by HPLC/UV/DAD analysis; assay type: physicochemical
Outline: (§3)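 10 mM DMSO stock diluted to 250 μM (2.5% DMSO) in 50 mM acetic acid (pH 3.0) or 50 mM PBS (pH 7.4). Shaken 24 h at 25 °C, filtered, diluted 1:2 and quantified by HPLC-UV at 254 nm against a 250 μM standard; triplicate average.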

[20] = Metabolic stability in human liver microsomes assessed as half life at 5 uM incubated for 60 mins by UV-Vis spectrophotometry; assay type: ADME, Microsome
[21] = test system: U373 MG; assay: Cytotoxicity against human U373MG cells assessed as cell viability incubated for 24 hrs by neutral red uptake based assay; set-up: species or system U-373MG ATCC; outline: as §2
[22] = Metabolic stability in rat liver microsomes assessed as intrinsic clearance at 5 uM incubated for 60 mins by UV-Vis spectrophotometry; assay type: ADME, Microsome; details: read-out: CLH
[23] = test system: IMR-32; assay: Antiinflammatory activity in human IMR32 cells assessed as reduction in LPS-induced NF-kappaB-DNA binding at 0.5 and 1 uM preincubated for 24 hrs followed by LPS stimulation and measured after 30 mins by ELISA; assay type: functional, cell-based
Outline: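 IMR 32 cells pre-treated 24 h at 0.5 and 1 μM, then challenged with 100 μg/mL LPS for 30 min; NF-κB p65 binding of nuclear extracts to the DNA consensus sequence measured. Mean ± SEM of 3 independent experiments.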

[24] = Metabolic stability in human liver microsomes assessed as apparent decay constant at 5 uM incubated for 60 mins by UV-Vis spectrophotometry; assay type: ADME, Microsome; details: 1 h
[25] = Metabolic stability in human liver microsomes assessed as intrinsic clearance at 5 uM incubated for 60 mins by UV-Vis spectrophotometry; assay type: ADME, Microsome; details: read-out: CLH
[26] = Metabolic stability in rat liver microsomes assessed as half life at 5 uM incubated for 60 mins by UV-Vis spectrophotometry; assay type: ADME, Microsome
[27] = Solubility of compound in DMSO at pH 7.4 incubated for […] by HPLC/UV/DAD analysis; assay type: physicochemical; outline: as §3

## NC(=O)c1ccn(-c2cccc(OC(=O)NCCN3CCN(c4ccccc4)CC3)c2)c1
[1]
  inhibition: inactive
[2]
  Activity: Non-Toxic
[3]
  Ki: 16 nM
[4]
  inhibition: inactive
[5]
  Ki: 186 nM
[6]
  IC50: 5000 nM
[7]
  Ki: 105 nM
[8]
  IC50: 5300 nM
[9]
  IC50: 58 nM
[10]
  inhibition: inactive
[11]
  Activity: Non-Toxic
[12]
  Activity: Non-Toxic
[13]
  Activity: Non-Toxic

## NC(=O)c1ccn(-c2cccc(OC(=O)NCCCCCCc3ccccc3)c2)c1
[14]
  Activity: Non-Toxic
[15]
  Retention_time: 13.72 min
[16]
  remaining at 24 h: 92.1%
[17]
  K: 0.01379 ×10⁻¹ /min
[6]
  IC50: 75000 nM
[18]
  Activity: Active
[19]
  solubility: 465 µM (≈ 189 µg/mL)
[20]
  half-life at 5 µM: 27.8 min
[21]
  IC50: 50000 nM
[22]
  microsomal CLint at 5 µM: 23.4 µL/min/mg
[23]
  Activity: Active
[24]
  K: 0.02496 ×10⁻¹ /min
[25]
  microsomal CLint at 5 µM: 41.6 µL/min/mg
[26]
  half-life at 5 µM: 50.3 min

## Cc1cc(C(N)=O)c(-c2cccc(OC(=O)NCCCN3CCN(c4ccccc4)CC3)c2)o1
[3]
  Ki: 16 nM
[5]
  Ki: 29 nM
[7]
  Ki: 19 nM
[8]
  IC50: 1100 nM
[9]
  IC50: 62 nM

## NC(=O)c1ccn(-c2cccc(OC(=O)NCCCN3CCN(c4ccccc4)CC3)c2)c1
[3]
  Ki: 25 nM
[5]
  Ki: 66 nM
[7]
  Ki: 34 nM
[8]
  IC50: 3500 nM
[9]
  IC50: 94 nM

## Cn1c(C(N)=O)ccc1-c1cccc(OC(=O)NCCN2CCN(c3ccccc3)CC2)c1
[3]
  Ki: 203 nM
[5]
  Ki: 56 nM
[7]
  Ki: 76 nM
[8]
  IC50: 6400 nM
[9]
  IC50: 791 nM

## Cc1cc(C(N)=O)c(-c2cccc(OC(=O)NCCN3CCN(c4ccccc4)CC3)c2)s1
[3]
  Ki: 6.88 nM
[5]
  Ki: 214 nM
[7]
  Ki: 148 nM
[8]
  IC50: 280 nM
[9]
  IC50: 26 nM

## Cc1cc(C(N)=O)c(-c2cccc(OC(=O)NCCN3CCN(c4ccccc4)CC3)c2)o1
[1]
  inhibition: inactive
[3]
  Ki: 0.23 nM
[14]
  Activity: Non-Toxic
[15]
  Retention_time: 9.004 min
[4]
  inhibition: inactive
[16]
  remaining at 24 h: 99.9%
[17]
  K: 0.03482 ×10⁻¹ /min
[5]
  Ki: 138 nM
[6]
  IC50: 68000 nM
[18]
  Activity: Active
[7]
  Ki: 105 nM
[19]
  solubility: 991 µM (≈ 444 µg/mL)
[8]
  IC50: < 100 nM
[8]; hek293
  pIC50: > 7
[20]
  half-life at 5 µM: 24.4 min
[21]
  IC50: 23000 nM
[9]
  IC50: 0.89 nM
[22]
  microsomal CLint at 5 µM: 59.2 µL/min/mg
[23]
  Activity: Active
[10]
  inhibition: inactive
[24]
  K: 0.02842 ×10⁻¹ /min
[25]
  microsomal CLint at 5 µM: 47.4 µL/min/mg
[27]
  solubility: 2 µM (≈ 0.897 µg/mL)
[26]
  half-life at 5 µM: 19.9 min

## NC(=O)c1ccn(-c2cccc(NC(=O)NCCN3CCN(c4ccccc4)CC3)c2)c1
[3]
  Ki: 420 nM
[9]
  IC50: 1600 nM

## Cc1cc(C(N)=O)c(-c2cccc(OC(=O)NCCN3CCN(c4ccccc4)CC3)c2)n1C
[3]
  Ki: 46 nM
[9]
  IC50: 175 nM

## Cc1cc(C(N)=O)c(-c2cccc(OC(=O)NCCN3CCN(c4ccccc4)CC3)c2)[nH]1
[3]
  Ki: 50 nM
[9]
  IC50: 195 nM

## NC(=O)c1cn(-c2cccc(OC(=O)NCCN3CCN(c4ccccc4)CC3)c2)nn1
[3]
  Ki: 194 nM
[9]
  IC50: 757 nM
